Changes are numbered by the printed parent chain.
Tests used:
[1] = target: T1, Peroxisome proliferator-activated receptor alpha (Homo sapiens, UniProt Q07869); test: Transactivation of human GAL4-fused PPARalpha LBD expressed in human HepG2 cells after 24 hrs by renilla luciferase reporter gene assay; type: cell-based
T1 sequence (Q07869 whole entry): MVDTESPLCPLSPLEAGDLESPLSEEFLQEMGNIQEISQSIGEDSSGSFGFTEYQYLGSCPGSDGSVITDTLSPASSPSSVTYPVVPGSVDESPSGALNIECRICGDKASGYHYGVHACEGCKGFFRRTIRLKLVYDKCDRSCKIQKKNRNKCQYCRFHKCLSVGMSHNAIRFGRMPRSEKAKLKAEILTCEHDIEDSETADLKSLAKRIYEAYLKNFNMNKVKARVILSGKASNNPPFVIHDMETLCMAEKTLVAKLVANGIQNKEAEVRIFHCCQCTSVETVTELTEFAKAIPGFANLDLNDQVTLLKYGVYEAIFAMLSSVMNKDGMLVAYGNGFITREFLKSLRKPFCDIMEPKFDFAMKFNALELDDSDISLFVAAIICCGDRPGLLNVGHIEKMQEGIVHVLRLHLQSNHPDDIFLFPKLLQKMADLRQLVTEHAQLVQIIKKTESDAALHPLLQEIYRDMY

[2] = target: T2, Peroxisome proliferator-activated receptor alpha (Mus musculus, UniProt P23204); test: Transactivation of mouse GAL4-fused PPARalpha expressed in human HepG2 cells after 24 hrs by dual renilla-luciferase reporter gene assay; type: cell-based
T2 sequence (P23204 whole entry): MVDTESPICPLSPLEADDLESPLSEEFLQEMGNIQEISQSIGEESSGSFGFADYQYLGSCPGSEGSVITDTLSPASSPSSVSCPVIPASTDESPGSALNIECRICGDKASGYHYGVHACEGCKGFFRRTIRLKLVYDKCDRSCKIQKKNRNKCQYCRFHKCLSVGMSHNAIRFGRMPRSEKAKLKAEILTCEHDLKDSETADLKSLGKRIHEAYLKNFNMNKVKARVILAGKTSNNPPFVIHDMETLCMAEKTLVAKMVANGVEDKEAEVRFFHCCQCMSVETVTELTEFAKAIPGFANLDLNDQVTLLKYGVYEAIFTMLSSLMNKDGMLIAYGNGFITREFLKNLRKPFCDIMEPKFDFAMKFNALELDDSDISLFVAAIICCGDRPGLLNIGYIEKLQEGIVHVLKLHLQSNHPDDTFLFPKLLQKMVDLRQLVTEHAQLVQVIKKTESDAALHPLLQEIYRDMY
In short: (§1)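 HepG2 cells carried GAL4-fused human PPARγ or PPARδ, or mouse or rat PPARα, plus the 4xUAS-tk-luc reporter. Cells treated across a concentration range for 24 h. Luciferase normalized to Renilla activity and expressed as fold induction over vehicle, set as 1.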

[3] = target: T3, Peroxisome proliferator-activated receptor alpha (Rattus norvegicus, UniProt P37230); test: Transactivation of rat GAL4-fused PPARalpha expressed in human HepG2 cells after 24 hrs by dual renilla-luciferase reporter gene assay; type: cell-based; in short: as §1
T3 sequence (P37230 whole entry): T2 sequence (P23204 whole entry) with I41L, G50S, V85A, I86V, A88T, S96N, V135A, G207A, D265N

[4] = Effect on cyclophilinA expression in human FLC4 cells after 48 hrs by SYBR green dye-based RT-PCR analysis; type: ADME, cell-based
[5] = Solubility of the compound in pH 7.4 PBS at 100 uM incubated for 10 mins under shaking condition by HPLC analysis; type: physicochemical
In short: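 Aqueous solubility determined in PBS, pH 7.4; reported in μM.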

[6] = Apparent permeability from apical to basolateral side in human Caco2 cells at 25 uM measured up to 2 hrs by LC/MS/MS analysis; type: ADME, cell-based; conditions: Caco-2
In short: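 Caco-2 monolayers; permeability measured apical-to-basolateral (A–B) at 25 μM compound, reported as ×10⁻⁶ cm/s.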

[7] = Protein binding in human plasma at 20 uM after 5 hrs by LC/MS/MS analysis; type: ADME, cell-free; conditions: read-out: PPB (converted)
In short: (§2)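 Compound at 20 μM incubated with plasma at 37°C for 5 h; percent bound to protein determined. Final DMSO 0.2%.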

[8] = Protein binding in rat plasma at 20 uM after 5 hrs by LC/MS/MS analysis; type: ADME, cell-free; conditions: read-out: PPB; in short: as §2
[9] = Metabolic stability in human liver microsomes assessed as parent compound remaining at 0.5 uM after 60 mins in presence of NADPH by LC/MS/MS analysis; type: ADME, Microsome; conditions: liver microsomes, read-out: Stability
In short: (§3)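 Compound at 0.5 μM incubated with liver microsomes at 37°C for 1 h; result given as percent remaining. Final DMSO 0.2%.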

[10] = Metabolic stability in rat liver microsomes assessed as parent compound remaining at 0.5 uM after 60 mins in presence of NADPH by LC/MS/MS analysis; type: ADME, Microsome; conditions: liver microsomes, read-out: Stability; in short: as §3
[11] = target: Peroxisome proliferator-activated receptor alpha (Homo sapiens) (UniProt Q07869); test: Displacement of fluormone pan-PPAR green from GST-tagged human PPARalpha ligand binding domain after 3 hrs by TR-FRET assay

Cc1cc(C(=O)O)c2c(C(C)C)nn(-c3ccc(Cl)cc3)c2n1
EC50 [1]: 0.66 µM | EC50 [2]: 11.3 µM | EC50 [3]: 15.9 µM | Activity [4]: Non-Toxic | solubility at 10 min, 100 µM [5]: > 95 µM | Papp A→B at 2 h, 25 µM [6]: 51.8 ×10⁻⁶ cm/s | fraction unbound at 5 h, 20 µM [7]: 0.003 | fraction unbound at 5 h, 20 µM [8]: 0.01 | remaining at 1 h, 0.5 µM [9]: 91% | remaining at 1 h, 0.5 µM [10]: 87% | IC50 [11]: 4.48 µM
